What was measured:
[1] = tested on: NALM16 cells; assay: St. Jude cancer cell line panel, NALM16; type: cell-based, human; details: ALL cell line; confidence intervals in parentheses; NA: not active
Method in brief: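 Human ALL line NALM16, derived from the peripheral blood of a child at relapse in 1977. Carries a near-haploid karyotype. Tested in a St. Jude screening panel alongside three other ALL lines, one lymphoma line and mouse choroid plexus carcinoma CPC300 cells.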

[2] = tested on: RAJI cells; assay: St. Jude cancer cell line panel, RAJI; type: cell-based; details: Burkitt's lymphoma; confidence intervals in parentheses; NA: not active
Method in brief: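 RAJI Burkitt's lymphoma cells, FAB L3 subtype, served as the panel's single lymphoma line. Screened together with four ALL lines and mouse CPC300 choroid plexus carcinoma cells at St. Jude.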

[3] = tested on: REH cells; assay: St. Jude cancer cell line panel, REH; type: cell-based, human; details: precursor B-cell ALL; confidence intervals in parentheses; NA: not active
Method in brief: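 REH: patient-derived precursor B-cell ALL line that expresses only wild-type MLL and wild-type AF4. Screened in a St. Jude panel with other ALL lines, a lymphoma line and mouse CPC300 cells.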

CSc1ccc(/C=C2/C(C)=C(CC(=O)NCCN(C)C)c3cc(F)ccc32)cc1 [SSA, sulindac sulfide amide]
no activity: EC50 NALM16 [1] | EC50 RAJI [2] | EC50 REH [3]

Reference: publication PMC6081960 (Bioorganic & medicinal chemistry letters, 2018)
